Measurements from PubChem BioAssay.
Inconclusive results are not listed.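 Rule for the calls, unless noted: active = growth inhibition above 25% in both replicates, a cutoff set 3 SD above the mean; inconclusive = above 25% in only one replicate; inactive = the rest.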

Legend:
[1] = S. cerevisiae growth inhibition in permissive medium (OD615), pilot counter-assay for S. cerevisiae lifespan shortening project, permissive growth control (AID 705); settings: OD615, 24 h, at 10 µM, stronger effect = higher value
Procedure, shortened: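 System: S. cerevisiae with engineered DeaD lifespan system. Medium: SC raffinose/galactose permissive medium. Doses: single compound dose of 10 µM, 0.25% DMSO final. Schedule: 24 h exposure, 30 °C. Measured by: OD615 turbidity read. Read-out: growth inhibition.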

[2] = S. cerevisiae growth inhibition in restrictive medium, OD615, pilot screen, restrictive growth control, yeast lifespan reduction project (AID 706;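 active = growth inhibition above a set limit, 3 SD over mean compound inhibition, in both replicates, cut at about 43% in these data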;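 note: modified DeaD lifespan yeast strain shifted to restrictive glucose medium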); settings: OD615, 48 h, at 10 µM, stronger effect = higher value
Procedure, shortened: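 Assay system – genetically modified Saccharomyces cerevisiae, DeaD replicative lifespan assay strain · Medium – CSMM-D glucose medium · Doses – 10 µM compound, 0.25% DMSO · Times – 4 h pre-incubation, 48 h exposure at 30 °C · Signal – optical density at 615 nm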

[3] = doxorubicin toxicity protection in MRP-1 cells – H69AR cells, CellTiter-Glo, duplicate, MRP-1 activator project, pilot screen (AID 807;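 active = viability increase at or above a cutoff of the median across tested compounds plus 3 SD, cut at about 8.5% in these data, passing the limit was not always enough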;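 note: compound pretreatment 18-22 h then 72 h combined with doxorubicin; 0% = doxorubicin alone and 100% = vehicle without doxorubicin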); settings: H69AR viability with doxorubicin, CellTiter-Glo luminescence; at 10 µM; stronger effect = higher value
[4] = viability of HCT116 without oncogenic beta-catenin – human colon tumor cells, pilot screen (AID 823;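 active = cell viability at or below a set limit in both duplicate runs, the limit being the all-compound median minus 4 SD, cut at about 23% in these data, passing the limit was not always enough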;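 note: 0% = wells killed by 20 µM Hyamine and 100% = untreated DMSO cell wells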); settings: HCT116 beta-catenin knockout viability, CellTiter-Glo, 60 h; at 10 µM; stronger effect = lower value
[5] = viability of PTEN-null HCT116 cells – cell-based, HCT116 clonal line, CellTiter-Glo, pilot screen (AID 824;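 active = viability at or below 27.92% in each of two runs, the all-compound median minus 4 SD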;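 note: 0% = 20 µM Hyamine control and 100% = vehicle cell control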); settings: HCT116 PTEN-deleted viability, 60 h, at 10 µM, stronger effect = lower value
[6] = RAM pathway blockade in budding yeast – dse1pr::URA3 reporter, 5-FOA selection, pilot screen (AID 869;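 active = inhibition over a set limit, the all-compound mean plus 3 SD, in both replicate runs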;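 note: 0% = DMSO wells with no growth and 100% = 10 µM 1-NA-PP1 with full growth; RAM network block rescues cells from 5-FOA so hits raise OD615 growth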); settings: S. cerevisiae dse1pr::URA3 5-FOA growth, OD615, 2 d; at 10 µM; stronger effect = higher value; strain carries analog-sensitive mutant Cbk1 kinase
[7] = RAM signaling pathway blockade in yeast – S. cerevisiae, Pdr1DBD-CYC8 efflux-inhibited sensitized strain, primary screen (AID 1298;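 active = RAM network inhibition above 8.4% in each of two replicates, 3 SD over the compound average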;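 note: 0% = DMSO untreated cells without growth and 100% = 10 µM 1-NA-PP1 full growth; higher means more yeast growth rescued from 5-FOA killing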); settings: S. cerevisiae cbk1-as DSE1-URA3 strain, 5-FOA growth OD615, 2 d; at 50 µM; stronger effect = higher value

O=C1CCCN1CC(CN1CCOCC1)Sc1nc2ccccc2c(=O)n1-c1ccccc1 (stereo not given)
inactive: growth inhibition [1] -2.25% | growth inhibition [2] -6.07% | viability increase [3] -6.36% | viability [4] 92.1% | viability [5] 97.3% | inhibition [6] 1.88% | RAM network inhibition [7] 1.94%

CCC(Sc1nc(C)cc(=O)[nH]1)C(=O)Nc1ccc(Cl)cn1 (stereo not given)
inactive: growth inhibition [1] -2.36% | growth inhibition [2] 26.5% | viability increase [3] -3.4% | viability [4] 98.9% | viability [5] 96.7% | inhibition [6] 1.84% | RAM network inhibition [7] 3.08%

CCCSc1nc2c(cnn2-c2ccc(F)cc2)c(=O)[nH]1
inactive: growth inhibition [1] -5.3% | growth inhibition [2] -3.29% | viability increase [3] -2.46% | viability [4] 95% | viability [5] 94.7% | inhibition [6] 0.82% | RAM network inhibition [7] 2.71%

Cc1nc2ccccc2c2oc(C(=O)N3CCN(C4CCCCC4)CC3)cc12
inactive: growth inhibition [1] 7.91% | growth inhibition [2] 8.38% | viability increase [3] -3.69% | viability [4] 44.1% | viability [5] 57.5% | inhibition [6] 0.555% | RAM network inhibition [7] 3.92%

COc1ccccc1NC(=O)Cn1cnc2c(oc3ccccc32)c1=O
inactive: growth inhibition [1] -11.8% | growth inhibition [2] -11.6% | viability increase [3] -1.93% | viability [4] 107% | viability [5] 100% | inhibition [6] 1.6% | RAM network inhibition [7] -1.27%

CC1CC(C)CN(S(=O)(=O)c2cccc3cccnc23)C1 (stereo not given)
inactive: growth inhibition [1] -4.23% | growth inhibition [2] -6.44% | viability increase [3] -4.51% | viability [4] 87.9% | viability [5] 94.9% | inhibition [6] -0.45% | RAM network inhibition [7] 1.83%

CC1=C(C(=O)OC2CCCCCCC2)C(c2ccc(O)cc2)NC(=O)N1 (stereo not given)
inactive: growth inhibition [1] -3.17% | growth inhibition [2] 4.04% | viability increase [3] -0.32% | viability [4] 73.8% | viability [5] 72% | inhibition [6] 1.85% | RAM network inhibition [7] 3.65%

Cn1c(N)c(C(=O)COC(=O)Cc2ccsc2)c(=O)n(C)c1=O
inactive: growth inhibition [1] -10.1% | growth inhibition [2] -0.56% | viability increase [3] -0.79% | viability [4] 93.6% | viability [5] 97.7% | inhibition [6] 0.31% | RAM network inhibition [7] -0.32%

CSc1nnc(Cn2c(=O)sc3ccccc32)n1CCc1ccccc1
inactive: growth inhibition [1] 3.19% | growth inhibition [2] 9.71% | viability increase [3] -1.75% | viability [4] 92.2% | viability [5] 83.3% | inhibition [6] 2.35% | RAM network inhibition [7] 6.93%

CCOc1ccccc1Nc1nc2ccccc2n2cnnc12
inactive: growth inhibition [1] -17% | growth inhibition [2] -2.87% | viability increase [3] -6.33% | viability [4] 81.6% | viability [5] 85.7% | inhibition [6] 3.04% | RAM network inhibition [7] 6.66%

COc1cccc(C(c2sc3ncnn3c2O)N2CC(C)OC(C)C2)c1 (stereo not given)
inactive: growth inhibition [1] 4.48% | growth inhibition [2] -2.31% | viability increase [3] 2.62% | viability [4] 99.1% | viability [5] 95.7% | inhibition [6] 1.34% | RAM network inhibition [7] 2.05%

COc1ccc(C2(O)CCN(C(=O)c3ccc4c(c3)OCO4)CC2)cc1
inactive: growth inhibition [1] -12.1% | growth inhibition [2] -15.2% | viability increase [3] -0.75% | viability [4] 106% | viability [5] 101% | inhibition [6] 0.965% | RAM network inhibition [7] 0.72%

O=C(NCCc1ccc(S(=O)(=O)N2CCCC2)cc1)c1cccs1
inactive: growth inhibition [1] 2.67% | growth inhibition [2] 7.14% | viability increase [3] -1.73% | viability [4] 93.4% | viability [5] 90.2% | inhibition [6] 0.545% | RAM network inhibition [7] 6.32%

COc1ccc(Nc2oc(COc3ccccc3F)nc2C#N)cc1
inactive: growth inhibition [1] -10.6% | growth inhibition [2] 11.6% | viability increase [3] -7.35% | viability [4] 51.3% | viability [5] 53.3% | inhibition [6] 2.25% | RAM network inhibition [7] 3.24%

NS(=O)(=O)c1ccc(CCNC(=O)C2CCCN(S(=O)(=O)c3cccnc3)C2)cc1 (stereo not given)
inactive: growth inhibition [1] -8.75% | growth inhibition [2] -8.71% | viability increase [3] -0.63% | viability [4] 108% | viability [5] 97.7% | inhibition [6] 1.63% | RAM network inhibition [7] 5.27%

COc1ccc(C2N3CC4(C)CN2CC(C)(C3)C4)cc1OC (stereo not given)
inactive: growth inhibition [1] -3.73% | growth inhibition [2] -17.4% | viability increase [3] -0.73% | viability [4] 105% | viability [5] 101% | inhibition [6] 1.08% | RAM network inhibition [7] 0.83%

O=C(Nc1c(C(=O)N2CCCC2)cnn1-c1ccccc1)c1cccc(F)c1
inactive: growth inhibition [1] -7.52% | growth inhibition [2] -1.27% | viability increase [3] -0.46% | viability [4] 96.7% | viability [5] 98.9% | inhibition [6] 0.475% | RAM network inhibition [7] 1.02%

Cc1cc(C)cc(N(CC(=O)N2CCN(Cc3ccccc3)CC2)S(=O)(=O)c2c(C)noc2C)c1
inactive: growth inhibition [1] -13.5% | growth inhibition [2] -29.5% | viability increase [3] -4.22% | viability [4] 101% | viability [5] 96.9% | inhibition [6] 1.84% | RAM network inhibition [7] 3.45%

CCN(CC)S(=O)(=O)c1ccc(C(=O)C(C#N)c2ccccn2)cc1 (stereo not given)
inactive: growth inhibition [1] -12.8% | growth inhibition [2] -19.5% | viability increase [3] 1.28% | viability [4] 95.3% | viability [5] 102% | inhibition [6] 0.455% | RAM network inhibition [7] 5.32%

O=C1C(C=NCCN2CCOCC2)=C(O)c2ccccc21
inactive: growth inhibition [1] -15.9% | growth inhibition [2] -26.8% | viability increase [3] -1.88% | viability [4] 100% | viability [5] 92.4% | inhibition [6] 2.4% | RAM network inhibition [7] 3.56%

CC(C)c1ccc(C2CC(=O)N3CN(C)CSC3=C2C#N)cc1 (stereo not given)
inactive: growth inhibition [1] 4.19% | growth inhibition [2] 25% | viability increase [3] -4.3% | viability [4] 91.4% | viability [5] 93.9% | inhibition [6] 1.75% | RAM network inhibition [7] -0.52%

COC(=O)c1sc2nc3c(cc2c1N)COC(C)(C)C3
inactive: growth inhibition [1] -6.75% | growth inhibition [2] -7.37% | viability increase [3] -1.54% | viability [4] 101% | viability [5] 94.1% | inhibition [6] 1.19% | RAM network inhibition [7] 3.17%

CCOC(=O)COC(=O)c1ccc(O)cc1
inactive: growth inhibition [1] -4.13% | growth inhibition [2] -13.5% | viability increase [3] -0.28% | viability [4] 93% | viability [5] 97.8% | inhibition [6] 1.47% | RAM network inhibition [7] 0.37%

C=CCSC1=N/C(=C\c2ccc3c(c2)OCO3)C(=O)S1
inactive: growth inhibition [1] -6.71% | growth inhibition [2] -9.09% | viability increase [3] -5.28% | viability [4] 103% | viability [5] 96.7% | inhibition [6] 4.59% | RAM network inhibition [7] 7.07%

O=C(c1c(F)cccc1F)N1CCN(c2cccc(C(F)(F)F)c2)CC1
inactive: growth inhibition [1] -7.33% | growth inhibition [2] -6.87% | viability increase [3] 2.86% | viability [4] 83.8% | viability [5] 82.1% | inhibition [6] 0.955% | RAM network inhibition [7] 4.98%

Cn1c(Cn2c(=O)sc3ccccc32)nnc1SCc1ccccc1F
inactive: growth inhibition [1] -4.61% | growth inhibition [2] 5.46% | viability increase [3] -0.13% | viability [4] 96.6% | viability [5] 97.4% | inhibition [6] 2.95% | RAM network inhibition [7] 5.27%

CC(c1cccnc1)N(CCN(C)C)C(=O)Nc1ccc(Cl)c(Cl)c1 (stereo not given)
inactive: growth inhibition [1] -5.64% | growth inhibition [2] -0.46% | viability increase [3] -3.34% | viability [4] 88.9% | viability [5] 84.4% | inhibition [6] 1.33% | RAM network inhibition [7] 5.39%

Cc1nn(C)c(C)c1N=Cc1c(O)ccc2ccccc12
inactive: growth inhibition [1] -25.2% | growth inhibition [2] -28.4% | viability increase [3] -1.72% | viability [4] 105% | viability [5] 92.1% | inhibition [6] -0.015% | RAM network inhibition [7] -0.32%

O=S(=O)(Nc1nnc(-c2ccccc2)s1)c1ccc(Cl)cc1
inactive: growth inhibition [1] 4.67% | growth inhibition [2] 14.4% | viability increase [3] -0.34% | viability [4] 104% | viability [5] 105% | inhibition [6] 3.29% | RAM network inhibition [7] 1.95%

O=C(NC1CCCCC1)C1CCN(S(=O)(=O)c2cccc3cccnc23)CC1
inactive: growth inhibition [1] 4.71% | growth inhibition [2] -0.575% | viability increase [3] -0.83% | viability [4] 101% | viability [5] 102% | inhibition [6] 0.46% | RAM network inhibition [7] 1.34%

COc1cc(C2N(c3ccc(Cl)cc3)C(=O)C3CCCN32)cc(OC)c1OC (stereo not given)
inactive: growth inhibition [1] -6.9% | growth inhibition [2] -0.835% | viability increase [3] -2.09% | viability [4] 101% | viability [5] 97.6% | inhibition [6] 2.28% | RAM network inhibition [7] 0.21%

CC1CN(c2ncnc3c2cnn3-c2ccc(Cl)cc2)CC(C)O1 (stereo not given)
inactive: growth inhibition [1] -3.73% | growth inhibition [2] -8.06% | viability increase [3] 3.8% | viability [4] 100% | viability [5] 88.4% | inhibition [6] 1.4% | RAM network inhibition [7] 3.95%

O=C(Cn1c(=O)oc2cc(S(=O)(=O)N3CCOCC3)ccc21)N1CCc2ccccc2C1
inactive: growth inhibition [1] -5.1% | growth inhibition [2] -8.57% | viability increase [3] -2.45% | viability [4] 103% | viability [5] 93.8% | inhibition [6] 2.44% | RAM network inhibition [7] 4.35%

CCn1ccc(C(=O)Nc2ccc(Cl)cn2)n1
inactive: growth inhibition [1] -9.65% | growth inhibition [2] 11.6% | viability increase [3] -1.34% | viability [4] 93.6% | viability [5] 93.9% | inhibition [6] 1.48% | RAM network inhibition [7] 3.03%

Cc1ccc(N(C(=O)CC2NC(=O)NC2=O)C2(C(=O)NC3CCCC3)CCCCC2)cc1 (stereo not given)
inactive: growth inhibition [1] -9.96% | growth inhibition [2] -19.7% | viability increase [3] -1.56% | viability [4] 95.2% | viability [5] 93.7% | inhibition [6] -0.23% | RAM network inhibition [7] 3.14%
